# Data reported in publication PMC8760168 (Current drug metabolism, 2021).
# Where “and” joins values, the source holds several entries; their conditions need not be identical. Equal entries are not always repeated.
# Columns and labels:
# [1] = neutral pH; cited from earlier work
# GABAA receptors = settings: read-out: receptor affinity (EC50); no reference given; cited from earlier work
# [2] = Phase I microsomal stability assay, mouse liver microsomes; format: in vitro ADME; settings: NADPH, 10 μM, 0.5 mg/mL protein, two hours
# Summary of the method: (§1)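 Test compound at 10 μM in phosphate buffer pH 7.4 with NADPH regenerating system, preincubated 5 min at 37°C. Started with dog, mouse or rat liver microsomes or human liver fraction (0.5 mg/mL protein).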
# [3] = Pharmacokinetic studies in mice; format: in vivo, Swiss Webster mice
# Summary of the method: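 Six-week-old female mice given 25 mg/kg by gavage (2% PEG in 2% aqueous HPMC), 25 mg/kg IP (50% propylene glycol/50% PBS pH 7.2) or 1 mg/kg tail vein (PBS pH 7.2). Blood, lung and non-perfused brain taken at 10–1,440 min, n = 4 (oral, IP) or 8 (IV). Methanol extraction with internal standard, then LC-MS/MS. Two-compartment model; half-lives from elimination rates.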
# CYP3A4 = CYP3A4 (Homo sapiens, UniProt P08684); experiment: CYP3A4 inhibition assay; settings: recombinant CYP3A4, fluorescent substrate
# [4] = cited from earlier work
# [5] = Phase II stability assay, glucuronidation, human liver S9; format: in vitro ADME; settings: human liver S9, UDP-GlcUA, alamethicin, saccharolactone, 10 μM
# Summary of the method: (§2)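 Glucuronidation: test compound 10 μM in phosphate buffer pH 7.4 with UDP-glucuronic acid, saccharic-1,4-lactone, MgCl2 and alamethicin, 37°C. Started with human or mouse liver S9 (0.5 mg/mL protein). Short assay sampled 0–120 min; long assay (mouse) sampled 1–24 h. Quenched in acetonitrile with internal standard, then LC-MS/MS. t1/2 from ln area ratio. Long assay: first-order k from glucuronide area ratio. Two independent assays, triplicate.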
# [6] = Phase II stability assay, glucuronidation, mouse liver S9; format: in vitro ADME
# Summary of the method: as §2
# [7] = Quantification of MIDD0301 and MIDD0301 metabolites in urine and feces; format: in vivo, Swiss Webster mice; settings: for Feces & Urine (%) 0-48 hours / Feces (%) 0-24 hours / Feces (%) 24-48 hours / Urine (%) 0-24 hours / Urine (%) 24-48 hours: % of moles of MIDD0301 administered
# Summary of the method: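 Seven-week-old female mice housed singly in metabolic cages; n = 3 per route. Dosing: oral 750 μg, IP 750 μg (50% propylene glycol/PBS) or IV 250 μg (PBS). Urine and feces collected at 0–24 and 24–48 h and stored at −20°C. Extracted with internal standards, ultrafiltered, then C18 LC-MS/MS with positive MRM against synthesized-standard calibration curves. Reported as % of moles administered.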
# [8] = Phase I microsomal stability assay, human liver fraction; format: in vitro ADME; settings: NADPH, 10 μM, 0.5 mg/mL protein, two hours
# Summary of the method: as §1
# [9] = Phase I microsomal stability assay, rat liver microsomes; format: in vitro ADME; settings: NADPH, 10 μM, 0.5 mg/mL protein, two hours
# Summary of the method: as §1
# [10] = Phase II stability assay, glucosidation, mouse kidney S9; format: in vitro ADME; settings: mouse kidney S9, UDP-Glc
# Summary of the method: (§3)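 Glucosidation: test compound 10 μM in phosphate buffer pH 7.4 with UDP-glucose, gluco-1,5-lactone, MgCl2 and alamethicin, 37°C. Started with mouse liver or kidney S9 (0.5 mg/mL protein). Sampled 0–120 min; long assay (kidney) sampled 1–24 h. Quenched in acetonitrile with internal standard, then LC-MS/MS. t1/2 from ln area ratio. Long assay: first-order k from glucoside area ratio. Two independent assays, triplicate.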
# [11] = repeated high dose exposure in rodents; cited from earlier work
# [12] = Phase II stability assay, glucosidation, mouse liver S9; format: in vitro ADME; settings: mouse liver S9, UDP-Glc
# Summary of the method: as §3
# [13] = Phase I microsomal stability assay, dog liver microsomes; format: in vitro ADME; settings: NADPH, 10 μM, 0.5 mg/mL protein, two hours
# Summary of the method: as §1
# [14] = Imaging mass spectrometry of lung after oral administration; format: in vivo, Swiss Webster mice; settings: 25 mg/kg oral, lungs harvested after 1 h, 50 μm resolution
# Summary of the method: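 Female Swiss Webster mice dosed orally. Lungs excised, frozen briefly on dry-ice vapour, stored at −80°C, then equilibrated to −20°C for 30 min. 20-micron cryosections thaw-mounted, rinsed with 0.1% TFA and dried 1 h. 2,5-Dihydroxyacetophenone matrix (50 mg/mL) sprayed in layers. MALDI-TOF/TOF in reflectron MS/MS mode, transitions m/z 416>372 and 416>331.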
# [15] = four hours; cited from earlier work
# Sequence of CYP3A4 (P08684 whole entry): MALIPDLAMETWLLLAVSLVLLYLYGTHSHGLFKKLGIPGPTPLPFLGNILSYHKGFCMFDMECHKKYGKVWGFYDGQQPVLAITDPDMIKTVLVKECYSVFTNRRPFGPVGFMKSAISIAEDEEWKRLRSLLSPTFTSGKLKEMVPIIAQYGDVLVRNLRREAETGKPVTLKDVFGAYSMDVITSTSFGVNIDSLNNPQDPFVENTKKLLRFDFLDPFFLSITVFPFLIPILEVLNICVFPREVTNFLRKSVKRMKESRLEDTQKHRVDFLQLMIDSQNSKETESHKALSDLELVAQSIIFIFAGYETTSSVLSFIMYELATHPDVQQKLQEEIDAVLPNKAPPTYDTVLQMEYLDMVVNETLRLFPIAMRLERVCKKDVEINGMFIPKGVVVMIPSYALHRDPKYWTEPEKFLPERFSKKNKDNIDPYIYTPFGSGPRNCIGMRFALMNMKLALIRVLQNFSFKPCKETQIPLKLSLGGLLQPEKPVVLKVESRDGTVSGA
structure (smiles),measurement,setting,value
C[C@H]1N=C(c2ccccc2F)c2cc(Br)ccc2-n2cnc(C(=O)O)c21 [MIDD0301],aqueous solubility,[1],high
same,EC50,GABAA receptors,72 nM
same,metabolic conversion of MIDD0301,[2],not observed
same,half-lives,"[3]; 1 mg/kg IV tail vein injection, blood, lung, brain",1 to 2 h
same,tolerability of tail vein injection,"[3]; 1 mg/kg IV, aqueous solution",well-tolerated without signs of irritation
same,signs of toxicity,"[3]; 25 mg/kg IP, throughout the study",no signs of toxicity
same,blood concentration after 24 h,[3]; 25 mg/kg oral,12 nM
same,brain concentration after 24 h,[3]; 25 mg/kg oral,less than 3 nM
same,lung concentration after 24 h,[3]; 25 mg/kg oral,less than 3 nM
same,tmax,[3]; 25 mg/kg oral gavage,0.333 h
same,brain concentration as % of the corresponding blood concentrations,"[3]; 25 mg/kg oral, non-perfused brains",less than 7%
same,half-lives for blood and lung,"[3]; 25 mg/kg oral, based on calculated elimination rates, two compartment model",4 to 5 h
same,"drug half-life in blood, lung, and brain",[3]; IP administration,4 to 6 h
same,"drug half-life in blood, lung, and brain",[3]; oral administration,4 to 6 h
same,% inhibition of CYP3A4 activity,CYP3A4; 10 μM,less than 1%
same,brain absorption,[4],very little
same,central nervous system effects,[4]; high single or repeated dosing,no observed central nervous system effects
same,"half-life, conversion to glucuronide",[5],4 h
same,"half-life, conversion to glucuronide","[6]; mouse liver S9, UDP-GlcUA, alamethicin, saccharolactone, 10 μM",2.38 h
same,"reaction rate, formation of MIDD0301 glucuronide (first order kinetics)","[6]; mouse liver S9, monitored for 8 h",0.0042 min⁻¹
same,Feces & Urine (%) 0-48 hours,"[7]; IP, 750 μg",43.9 ± 6.24%
same,Feces (%) 0-24 hours,"[7]; IP, 750 μg",43.2% and 43.2 ± 5.9%
same,Feces (%) 24-48 hours,"[7]; IP, 750 μg",0.3 ± 0.1%
same,Urine (%) 0-24 hours,"[7]; IP, 750 μg",0.3% and 0.3 ± 0.2%
same,Urine (%) 24-48 hours,"[7]; IP, 750 μg",0.1 ± 0.04%
same,Feces & Urine (%) 0-48 hours,"[7]; IV, 250 μg",32% and 32.0 ± 3.7%
same,Feces (%) 0-24 hours,"[7]; IV, 250 μg",30.4% and 30.4 ± 3.4%
same,Feces (%) 24-48 hours,"[7]; IV, 250 μg",1.2 ± 0.2%
same,Urine (%) 0-24 hours,"[7]; IV, 250 μg",0.4% and 0.4 ± 0.1%
same,Urine (%) 24-48 hours,"[7]; IV, 250 μg",<LOD
same,Feces & Urine (%) 0-48 hours,"[7]; oral, 750 μg",55.1% and 55.1 ± 5.7%
same,Feces (%) 0-24 hours,"[7]; oral, 750 μg",54.3% and 54.3 ± 5.2%
same,Feces (%) 24-48 hours,"[7]; oral, 750 μg",0.7% and 0.7 ± 0.4%
same,Urine (%) 0-24 hours,"[7]; oral, 750 μg",0.1% and 0.1 ± 0.01%
same,Urine (%) 24-48 hours,"[7]; oral, 750 μg",<LOD
same,bioavailability,"[7]; oral, from unconjugated MIDD0301 excreted, 32% IV versus 55.1% oral",≤ 77%
same,metabolic conversion of MIDD0301,[8],not observed
same,metabolic conversion of MIDD0301,[9],not observed
same,"reaction rate, formation of MIDD0301 glucoside",[10],0.0038 min⁻¹
same,"half-life, glucosidation",[10]; 10 μM,4.93 h
same,adverse effects,[11],did not cause any adverse effects
same,conversion of MIDD0301 (glucosidation),[12],did not observe conversion
same,metabolic conversion of MIDD0301,[13],not observed
same,spatial distribution in mouse lung (IMS),[14],uniform distribution
C#Cc1ccc2c(c1)C(c1ccccc1F)=N[C@H](C)c1c(C(=O)NC)ncn1-2 [MP-III-022],metabolic stability,[15],stable
C#Cc1ccc2c(c1)C(c1ccccc1F)=N[C@H](C)c1c(C(=O)OCC)ncn1-2 [SH-053-2’F-R-CH3],metabolic stability,[15],metabolized fully within four hours
"Cc1c(O)cccc1C(=O)N[C@@H](CSc1ccccc1)[C@H](O)CN1C[C@H]2CCCC[C@H]2C[C@H]1C(=O)NC(C)(C)C [nelfinavir, reference compound]",inhibition of CYP3A4 activity,CYP3A4; 100 μM,completely inhibited
